Screens (PubChem BioAssay)
An excerpt weighted towards active compounds, which were near 2.4% of everything screened.
PAD4 FP inh: human PAD4 inhibitors, primary screen, biochemical, fluorescence polarization, 1536-well format. Protein-arginine deiminase type-4 (Homo sapiens), Q9UM07. recombinant PAD4, RCA probe fluorescence polarization. inhibition, % at 6.36 µM. 330,000 compounds, 0.41% hits. AID 485272, 2010;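 active = percent inhibition above a cutoff equal to the mean of all tested compounds plus 3 SD, cut at about 15% in these data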;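 note: 0% = PAD4 with RCA probe and DMSO and 100% = probe without PAD4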
TCR CD3 inh: inhibitors of human TCR-CD3 interaction, primary screen, biochemical, fluorescence, TAMRA-labeled TCR probe. T-cell receptor (TCR). inhibition, % at 9.4 µM. 360,000 compounds, 0.37% hits. AID 651800, 2012; in the data active = inhibition above about 19%;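 note: recombinant mutant TCR 2C K166C tagged with TAMRA read by polarization; 0% = receptor in buffer alone and 100% = receptor with positive control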
TDP2 inh: human TDP2 enzyme inhibitors, primary screen, biochemical, epi absorbance, recombinant enzyme; inhibition, % at 12.8 µM; Tyrosyl-DNA phosphodiesterase 2 (Homo sapiens), O95551; 370,000 compounds, 0.34% hits; T5PNP hydrolysis, p-nitrophenol absorbance 415 nm; AID 720702, 2013;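 active = inhibition above the mean of all tested compounds plus 3 SD, set per campaign, cut at about 25% in these data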;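 note: 0% = DMSO with enzyme and 100% = buffer with substrate but no TDP2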
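Test system: human TDP2 enzyme; Input: 120 nM TDP2 per well; Buffer or medium: Mg2+-containing Tris-HCl buffer, pH 7.5; Reagent: 5 mM T5PNP; Dosing: 12.8 µM single point, 1% DMSO; Incubation: reaction 2 h, 37 °C; Detection: p-Nitrophenol epi absorbance; Read-out: % inhibition relative to enzyme-containing and enzyme-free wells; Replicates: single well per compound.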
GSTO1 counter: inhibitors of recombinant GSTO1, primary screen, counter-screen for RBBP9 inhibitor project, biochemical, fluorescence polarization | Glutathione S-transferase omega-1 (Homo sapiens), P78417 | activity-based probe fluorescence polarization | inhibition, % at 5.96 µM | 300,000 compounds, 1.1% hits;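 active = inhibition above the campaign mean inhibition plus 3 SD, cut at about 35% in these data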;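 note: 0% = GSTO1-1 with DMSO and 100% = wells lacking GSTO1-1 enzyme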
Target sequence (P78417 whole entry, looked up): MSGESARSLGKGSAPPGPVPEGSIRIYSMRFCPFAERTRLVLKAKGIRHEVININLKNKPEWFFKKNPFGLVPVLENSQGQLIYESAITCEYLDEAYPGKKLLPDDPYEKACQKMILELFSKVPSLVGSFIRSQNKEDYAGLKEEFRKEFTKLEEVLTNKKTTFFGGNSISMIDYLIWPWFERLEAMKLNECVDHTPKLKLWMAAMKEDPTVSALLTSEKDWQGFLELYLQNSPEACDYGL
Apaf1 inhib: inhibitors of human Apaf-1 apoptosome, primary screen, biochemical, DEVD-Rh110 fluorescence, uHTS; AID 489030, 2010; 330,000 compounds, 0.71% hits; Apoptotic protease-activating factor 1 (Homo sapiens), O14727; inhibition, % at 20 µM; reconstituted apoptosome caspase-3 activity; active = inhibition of at least 40% at 20 µM;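 note: plate controls were DMSO wells for no effect and DEVD-CHO caspase inhibitor wells for full effect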
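Material: reconstituted apoptosome with Apaf-1, cytochrome c, caspase-9, procaspase-3, dATP / Buffer or medium: pH 7.5 Hepes buffer with CHAPS, BSA, DTT / Also added: cytochrome c with DEVD-Rh110 / Schedule: compound with Apaf-1, dATP, procaspase-3 30 min, then 50 min reaction, room temperature / Technique: rhodamine 110 fluorescence at Ex 480/Em 540 nm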
SIAE inh: human SIAE inhibitors, primary screen, biochemical, fluorescence polarization, FP-Rh probe, 1536-well HTS. 370,000 compounds, 0.69% hits. Sialate O-acetylesterase (Homo sapiens), Q9HAT2. AID 1053197, 2014. inhibition, % at 9.66 µM. SIAE FP-Rh probe binding;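 active = inhibition above a cutoff: mean of compounds within the control limits plus 3 SD of those, cut at about 17% in these data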;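 note: 0% = plate median of compound wells and 100% = probe without SIAE protein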
GSTO1 inh conf: GSTO1 inhibitor hit confirmation, counter-screen for RBBP9 inhibitor project, biochemical, fluorescence polarization, triplicate; shares compounds with GSTO1 counter; recombinant GSTO1, probe fluorescence polarization; 2,400 compounds, 54% hits; AID 2176, 2009; inhibition, % at 5.96 µM;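 active = inhibition above the primary screen's cutoff, its mean inhibition plus 3 SD, cut at about 35% in these data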;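 note: loss of polarization as inhibitors block binding of rhodamine sulfonate ester activity probe; 0% = GSTO1 with DMSO and 100% = wells lacking GSTO1 enzyme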
Starred values were filed as active, the others as inactive; · = not tested or not shown.

SMILES | PAD4 FP inh | TCR CD3 inh | TDP2 inh | GSTO1 counter | Apaf1 inhib | SIAE inh | GSTO1 inh conf
COc1ccc(/C=N/NC(=O)Cn2nnc3ccccc32)cc1OC | 0 | -4 | 2 | -1 | 4 | 8 | ·
Cc1nn(-c2ccccc2)c(C)c1C1C(C#N)=C(N)Oc2n[nH]c(C)c21 (stereo not drawn) | 4 | -3 | -6 | 0 | 2 | 0 | ·
O=C(/C=C/c1ccccc1)NC(=S)NNC(=O)c1cccnc1 | -6 | 9 | -5 | 19 | -3 | 8 | ·
C[C@@H](O)CC(=O)O | -6 | 11 | -3 | 5 | -4 | 6 | ·
O=C1CC(c2ccc(O)c(O)c2)Oc2cc(O)cc(O)c21 (stereo not drawn) | -4 | 11 | 2 | 43* | -8 | 8 | 16
O=c1c(=Nc2ccccc2O)c(=O)c2ccccc12 | -17 | 4 | 17 | 68* | 34 | 3 | 25
O=C(CCc1c[nH]c2ccccc12)Nc1ccc(Nc2cccnc2)cc1 | · | -4 | 1 | · | · | 11 | ·
COc1cc(C2CC(c3cccs3)=NN2C(=O)CCl)ccc1OC(F)F (stereo not drawn) | 2 | 1 | 9 | 94* | 23 | 11 | 97*
O=C(CCl)c1cc2c3c(c1)CC(=O)N3CCC2 | 4 | -4 | 9 | 52* | 7 | 1 | 67*
COc1ccc(NC(=S)NNc2ccc(S(=O)(=O)Nc3ccccc3C(=O)O)cc2[N+](=O)[O-])cc1 | 9 | 1 | 4 | 67* | 16 | -11 | 80*
O=C(O)c1cc2c(cn1)[nH]c1ccccc12 | -3 | 16 | 14 | 56* | -1 | 4 | 17
O=C1C=C(c2c(O)ccc3ccccc23)c2ccccc2C1=O | · | 4 | 19 | · | · | 8 | ·
CC(OC(=O)c1ccc([N+](=O)[O-])s1)C(=O)Nc1ncc(Cl)cc1Cl (stereo not drawn) | -4 | 3 | -4 | 46* | 34 | 1 | 10
Cc1onc(-c2ccccc2)c1C(=O)Nc1ccc(S(=O)(=O)N2CCCC2)cc1 | 0 | -3 | -1 | 6 | -26 | 0 | ·
O=C(CNS(=O)(=O)/C=C/c1ccccc1)OC1CCOC1=O (stereo not drawn) | -1 | 2 | 3 | 4 | -1 | 3 | ·
CC(=O)Nc1ccc(Sc2ccccc2C(=O)O)cn1 | -4 | 8 | 13 | 44* | 28 | 9 | 25
CCN1CCN(C(C(=O)NC2CCCCC2)C2CC2)CC1 (stereo not drawn) | · | -6 | 3 | · | · | 6 | ·
CC1(CCc2ccccc2)NC(=S)N(c2ccc(Cl)cc2)N1 (stereo not drawn) | -1 | -2 | -6 | 5 | 8 | 0 | ·
Cc1nn(-c2ccc(F)cc2)c(N)c1C1(O)C(=O)Nc2ccccc21 (stereo not drawn) | -2 | -2 | 3 | -6 | -17 | 1 | ·
CCOc1cccc(C=Nc2cc(C)cc(C)c2O)c1O | -5 | 4 | -5 | 45* | 12 | 7 | -1
CC(=O)c1ccc(N2CCN(C(=O)C3CCC3)CC2)cc1 | 2 | -5 | 0 | -5 | 8 | 11 | ·
CCOc1ccc(/C=N/Nc2ccccc2)cc1 | 0 | 4 | 3 | 41* | 12 | 4 | 16
CC(C)C(=O)Nc1cc2c(cc1C(=O)c1ccccc1)OCCO2 | 1 | -3 | 9 | 1 | 1 | -1 | ·
COc1cc(/C=C2\C(=O)N(c3ccc(S(N)(=O)=O)cc3)N=C2C)ccc1OC(=O)c1ccco1 | -9 | 3 | 13 | 53* | 91* | 12 | 10
O=C(OCn1ncc(Cl)c(Cl)c1=O)c1ccc(F)cc1 | 15 | · | · | 44* | 18 | · | 29
